Results pooled from the literature.
Protocols differ between the studies behind these lines. pEC50, pIC50: −log10 of the molar value.

Structure (SMILES) | tested on | test | system | setting | measurement | result
O=c1c2ccccc2[se]n1-c1ccccc1 | HEK293 | cell growth or viability, MTT | – | 250 µM, 72 h | inhibition | 64%
Oc1cccc(C2CCCN(CCc3c[nH]c4ccccc34)C2)c1 (centres unmarked) | HEK293 | cell growth or viability | – | – | pIC50 | < 5.00
COc1cc(C)[nH]c(=O)c1CNC(=O)c1c(C)n([C@H](C)C2CCN(CC(F)(F)F)CC2)c2ccccc12 | KARPAS-422 | cell growth or viability | – | 8 days | GI50 | 0.39 µM
Cc1cccc2c(CNCC3(N4CCCC4)COC3)c[nH]c12 | GBM6 | cell growth or viability | – | 30 µM, 48 h | viability | 60.4%
CO[C@H]1/C=C/O[C@@]2(C)Oc3c(C)c(O)c4c(O)c(c(/C=N/N5CCN(C)CC5)c(O)c4c3C2=O)NC(=O)/C(C)=C\C=C\[C@H](C)[C@H](O)[C@@H](C)[C@@H](O)[C@@H](C)[C@H](OC(C)=O)[C@@H]1C | Mycobacterium avium | microbial growth | – | 6 days | MIC | < 0.78 µM
N.N.[Cl][Pt][Cl] | SK-MEL-28 | cell growth or viability, resazurin | – | dark | pEC50 | 5.47
CNCCCN(C)C(=O)Oc1c(Br)c(C)nc(C)c1-c1ccc(Oc2ccc(OC(F)(F)F)cc2)cc1 | HEK293 | cell growth or viability | – | – | pIC50 | < 5.00
COC(=O)C1=C(C)NC(C)=C(C(=O)OCCN(C)Cc2ccccc2)C1c1cccc([N+](=O)[O-])c1 (centres unmarked) | Vesicular stomatitis virus | viral entry, inhibitor | Vero C1008 | pseudovirus | pIC50 | 4.15 to 4.60
COc1nc2ccc(Br)cc2cc1[C@@H](c1ccccc1)[C@@](O)(CCN(C)C)c1cccc2ccccc12 | Mycolicibacterium phlei | microbial growth | – | – | MIC | 0.05 mg/L
[H]/N=C(/N)N[C@H]1[C@H](O)[C@@H](O)[C@H](O[C@@H]2O[C@@H](C)[C@](O)(C=O)[C@H]2O[C@@H]2O[C@@H](CO)[C@H](O)[C@@H](O)[C@@H]2NC)[C@@H](N/C(N)=N\[H])[C@@H]1O | Mycobacterium avium | microbial growth | ATCC25291 | – | MIC | 12.5 mg/L
Cc1nc(C)c(-c2ccc(Oc3ccc(OC(F)(F)F)cc3)cc2)c(OC(=O)N(CCNC(C)C)C(C)C)c1Br | HEK293 | cell growth or viability | – | – | pIC50 | < 5.00
Cc1cccc2[nH]cc(CNCC3(N4CCCC4)COC3)c12 | GBM6 | cell growth or viability | – | 30 µM, 48 h | viability | 77.5%
COc1ccc(OC)c(C=CC(=O)NC2CCC(CN3CCC(c4c[nH]c5ccccc45)CC3)CC2)c1 (centres unmarked) | HEK293 | cell growth or viability | – | – | pIC50 | < 5.00
NNC(=O)c1ccncc1 | Mycolicibacterium phlei | microbial growth | – | – | MIC | > 8 mg/L
